Measurements from publication PMC2193521 (The Journal of Experimental Medicine, 2001).
Entries after “also recorded” stand apart in the source; their conditions may differ.

What was measured:
m6 TCR [1] = type: binding, mouse; conditions: calculated from the flow cytometry kd, room temperature
Procedure, shortened: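 T2-Ld cells (human lymphoblastoid line expressing Ld, ~3 × 10^6/ml) were loaded with peptide (~1–10 μM final) for 2 h at 37°C. They were stained for 30 min with full-length m6 TCR Drosophila supernatant, washed, and held at room temperature in PBS/1% BSA with F23.2 IgG (~300 μg/ml) as competitor. At timed points, ice-cold washes were done and residual TCR was detected by F23.1-biotin/SAv:PE flow cytometry. n = 2–3.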

m6 TCR [2] = experiment: SPR of TCR binding to immobilized null MCMV/L^d/Ig; design: species or system mouse; conditions: PBS, 25°C
Procedure, shortened: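 MCMV-loaded Ld/IgG1 fusion (peptide at 100-fold molar excess, pH 6.5, 37°C 1.5 h; refolded pH 7.4, 4°C 24 h; G-200 repurified) was captured on a CM5 chip coated with rabbit anti-mouse IgG. Drosophila-expressed His6 soluble m6 TCR, Ni-NTA and gel-filtration purified, was injected at several concentrations at 30 μl/min. Responses were blank-surface subtracted; regeneration used 10 mM glycine, pH 1.5.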

Substance | t1/2 of m6 TCR on cell-bound peptide/L^d (m6 TCR [1]) | TCR binding to peptide/L^d/Ig immobilized on the chip (m6 TCR [2])
QL9-Y5: QL9 variant with a Tyr substitution for the Phe at position 5 (QLSPYPFDL) | 1,180 s | 
QL9-M5: QL9 variant containing a position five (Phe) substitution (QLSPMPFDL) | 140 s | 
YPHFMPTNL [MCMV] |  | not observed; also recorded: undetectable
